Reference: ChEMBL document CHEMBL4680310, “Identification of N-acyl-N-indanyl-α-phenylglycinamides as selective TRPM8 antagonists designed to mitigate the risk of adverse effects” (Bioorg Med Chem, 2021)
Values belong to the compound of their own block, whether it stands above or below them. Calls of active or inactive are those of the source. No cut-off for these calls is given here.

Columns and labels:
CYP3A4 = CYP3A4 (Homo sapiens, UniProt P08684); test: Inhibition of CYP3A4 in human liver microsomes assessed as reduction in 1'-hydroxymidazolam formation using midazolam as substrate at 10 uM preincubated with enzyme and NADPH followed by substrate addition and measured after 10 mins by HPLC/MS-MS analysis relative to control; type: ADME; conditions: probe midazolam (1'-hydroxymidazolam formation)
How it was run: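 Compound at 100 µM was pre-incubated at 37 °C with human liver microsomes (0.5 mg/mL) in 0.1 M phosphate pH 7.4 with 5 mM MgCl₂ and 1 mM NADPH. The mix was then diluted 10-fold into 25 µM midazolam in the same buffer and incubated 10 min at 37 °C. Ice-cold acetonitrile stopped the reaction. 1′-Hydroxymidazolam was quantified by HPLC-MS/MS, with ketoconazole (1 µM) as reference inhibitor.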

[1] = molecular target: Transient receptor potential cation channel subfamily M member 8 (Homo sapiens, UniProt Q7Z2W7); test: Antagonist activity at human TRPM8 transfected in HEK293T cells assessed as reduction in menthol-induced calcium influx measured after 60 mins by Fluo-4 AM dye based fluorescence analysis; type: cell-based
[2] = molecular target: Transient receptor potential cation channel subfamily M member 8 (Rattus norvegicus, UniProt Q8R455); test: Antagonist activity at rat TRPM8 transfected in HEK293T cells assessed as reduction in menthol-induced calcium influx measured after 60 mins by Fluo-4 AM dye based fluorescence analysis; type: cell-based
How it was run: (§1)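 HEK293T cells were seeded at 5 × 10⁴ cells/well in DMEM with 10% FBS and transfected 4 h later. The vectors were pcDNA3.1 for TRPM8, TRPA1 and TRPV4, and pCI-neo for TRPV1. After 2 days, cells were dye-loaded for 60 min at 37 °C: Fluo-4 AM for TRPM8, TRPA1 and TRPV1, Fura-2 AM for TRPV4. Calcium was read on an FDSS reader. IC50 came from nonlinear regression, mean ± SEM (n = 3).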

[3] = Volume of distribution at steady state in Sprague-Dawley rat at 1 mg/kg, iv measured upto 6 hrs by LC-MS/MS analysis; type: ADME, organism-based; conditions: in vivo, read-out: Vdss
How it was run: (§2)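 Rats were given a single oral or intravenous dose. Blood was taken from the jugular vein at 2, 15 and 30 min and at 1, 2, 4 and 6 h. Plasma levels were measured by LC-MS/MS. Each parameter was calculated from the mean plasma concentration of three animals.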

[4] = molecular target: Transient receptor potential cation channel subfamily A member 1 (Homo sapiens, UniProt O75762); test: Inhibition of human TRPA1 transfected in HEK293T cells assessed as reduction in AITC-induced calcium influx measured after 60 mins by Fluo-4 AM dye based fluorescence analysis; type: cell-based; how it was run: as §1
[5] = AUC (0 to infinity) in Sprague-Dawley rat at 1 mg/kg, iv by LC-MS/MS analysis; type: ADME, organism-based; design: time infinity, route intravenous, dose 1 mg/kg; conditions: in vivo; how it was run: as §2
[6] = AUC (0 to infinity) in Sprague-Dawley rat at 3 mg/kg, po by LC-MS/MS analysis; type: ADME, organism-based; design: time infinity, route oral, dose 3 mg/kg; conditions: in vivo; how it was run: as §2
[7] = Oral bioavailability in Sprague-Dawley rat at 3 mg/kg measured upto 6 hrs by LC-MS/MS analysis; type: ADME, organism-based; conditions: in vivo; how it was run: as §2
[8] = Cmax in Sprague-Dawley rat at 3 mg/kg, po measured upto 6 hrs by LC-MS/MS analysis; type: ADME, organism-based; design: route oral, dose 3 mg/kg, time <=6; conditions: in vivo; how it was run: as §2
[9] = molecular target: Transient receptor potential cation channel subfamily V member 1 (Homo sapiens, UniProt Q8NER1); test: Inhibition of human TRPV1 transfected in HEK293T cells assessed as reduction in capsaicin-induced calcium influx measured after 60 mins by Fluo-4 AM dye based fluorescence analysis; type: cell-based; how it was run: as §1
[10] = Tmax in Sprague-Dawley rat at 3 mg/kg, po by LC-MS/MS analysis; type: ADME, organism-based; conditions: in vivo, time <=6 hrs; how it was run: as §2
[11] = Half life in Sprague Dawley rat at 1 mg/kg, iv by LC-MS/MS analysis; type: ADME, organism-based; conditions: in vivo; how it was run: as §2
[12] = molecular target: Transient receptor potential cation channel subfamily V member 4 (Homo sapiens, UniProt Q9HBA0); test: Inhibition of human TRPV4 transfected in HEK293T cells assessed as reduction in RN1747-induced calcium influx measured after 60 mins by Fura-2 AM dye based fluorescence analysis; type: cell-based; how it was run: as §1
[13] = Toxicity in mouse assessed as convulsions at 300 mg/kg, po; type: organism-based; conditions: in vivo
[14] = Total clearance in Sprague-Dawley rat at 1 mg/kg, iv measured upto 6 hrs by LC-MS/MS analysis; type: ADME, organism-based; conditions: in vivo; how it was run: as §2
[15] = Plasma concentration in rat measured after 4 hrs; type: ADME, cell-free
Rattus norvegicus [16] = test: Inhibition of overactive bladder activity in Sprague-Dawley rat assessed as inhibition of cold-induced voiding behaviour by measuring mean voided volume at 10 mg/kg, po administered 1 hr prior to cold exposure and measured at 2 mins interval for 4 hrs (reference value: 0.57 +/- 0.05 ml); type: functional; conditions: time 5 hrs
[17] = In vivo antagonist activity at TRPM8 in Sprague-Dawley rat assessed as inhibition of icilin-induced wet dog shakes at 10 mg/kg, po administered 1 hr prior to icilin administration and measured after 5 mins for 5 mins; type: functional; conditions: 1.167 h, time 70 min
How it was run: (§3)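 Female rats received vehicle or compound orally. After 1 or 4 h, icilin (1 mg/mL in PEG 400) was given intraperitoneally. Wet-dog shakes were counted for 5 min, starting 5 min after icilin. Results are percent inhibition versus vehicle-treated counts, mean ± SEM (n = 5).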

Rattus norvegicus [18] = test: Inhibition of overactive bladder activity in Sprague-Dawley rat assessed as inhibition of cold-induced voiding behaviour by measuring reduction in voiding frequency at 10 mg/kg, po administered 1 hr prior to cold exposure and measured at 2 mins interval for 4 hrs; type: functional, organism-based; conditions: time 5.0 hrs
[19] = Drug uptake in rat brain measured after 4 hrs; type: ADME, tissue-based; conditions: read-out: Drug uptake
[20] = molecular target: T1, Nuclear receptor subfamily 1 group I member 2 (Homo sapiens, UniProt O75469); test: Activation of human PXR ligand binding domain incubated for 1 hr by TR-FRET assay; type: ADME
T1 sequence (O75469 whole entry): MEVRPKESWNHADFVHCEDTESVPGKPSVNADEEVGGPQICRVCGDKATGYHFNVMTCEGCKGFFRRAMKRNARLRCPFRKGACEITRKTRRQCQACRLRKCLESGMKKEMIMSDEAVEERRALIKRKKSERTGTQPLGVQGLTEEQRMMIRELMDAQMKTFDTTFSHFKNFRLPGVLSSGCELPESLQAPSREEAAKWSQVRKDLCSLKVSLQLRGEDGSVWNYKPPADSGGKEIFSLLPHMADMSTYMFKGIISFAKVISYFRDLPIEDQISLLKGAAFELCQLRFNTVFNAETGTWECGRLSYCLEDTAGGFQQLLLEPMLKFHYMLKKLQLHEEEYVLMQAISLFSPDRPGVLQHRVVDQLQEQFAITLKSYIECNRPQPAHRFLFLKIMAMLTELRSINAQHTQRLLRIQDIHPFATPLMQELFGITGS

[21] = Ratio of drug level in rat brain to plasma measured after 4 hrs; type: ADME, cell-free; conditions: read-out: BPR
Rattus norvegicus [22] = test: Inhibition of overactive bladder activity in Sprague-Dawley rat assessed as inhibition of cold-induced voiding behaviour by measuring total voided volume at 10 mg/kg, po administered 1 hr prior to cold exposure and measured at 2 mins interval for 4 hrs (reference value: 5.57 +/-0.27 ml); type: functional; conditions: time 5 hrs
[23] = In vivo antagonist activity at TRPM8 in Sprague-Dawley rat assessed as inhibition of icilin-induced wet dog shakes at 10 mg/kg, po administered 4 hrs prior to icilin administration and measured after 5 mins for 5 mins; type: functional; conditions: 4.167 h, time 250 min; how it was run: as §3

CYP3A4, sequence (P08684 whole entry): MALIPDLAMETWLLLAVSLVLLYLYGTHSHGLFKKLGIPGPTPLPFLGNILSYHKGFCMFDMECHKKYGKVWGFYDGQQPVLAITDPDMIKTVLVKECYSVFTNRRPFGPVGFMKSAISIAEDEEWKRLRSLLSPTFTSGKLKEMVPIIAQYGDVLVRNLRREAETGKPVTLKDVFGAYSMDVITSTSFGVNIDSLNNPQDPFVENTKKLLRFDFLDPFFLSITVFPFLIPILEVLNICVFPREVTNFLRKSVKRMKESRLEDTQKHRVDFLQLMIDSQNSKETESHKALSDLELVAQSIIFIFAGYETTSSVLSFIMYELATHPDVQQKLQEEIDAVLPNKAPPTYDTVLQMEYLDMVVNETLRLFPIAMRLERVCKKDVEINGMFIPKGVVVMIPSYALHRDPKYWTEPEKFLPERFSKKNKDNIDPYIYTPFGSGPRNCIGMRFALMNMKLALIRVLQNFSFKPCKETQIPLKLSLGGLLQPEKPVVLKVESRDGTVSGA
Transient receptor potential cation channel subfamily A member 1, sequence (O75762 whole entry): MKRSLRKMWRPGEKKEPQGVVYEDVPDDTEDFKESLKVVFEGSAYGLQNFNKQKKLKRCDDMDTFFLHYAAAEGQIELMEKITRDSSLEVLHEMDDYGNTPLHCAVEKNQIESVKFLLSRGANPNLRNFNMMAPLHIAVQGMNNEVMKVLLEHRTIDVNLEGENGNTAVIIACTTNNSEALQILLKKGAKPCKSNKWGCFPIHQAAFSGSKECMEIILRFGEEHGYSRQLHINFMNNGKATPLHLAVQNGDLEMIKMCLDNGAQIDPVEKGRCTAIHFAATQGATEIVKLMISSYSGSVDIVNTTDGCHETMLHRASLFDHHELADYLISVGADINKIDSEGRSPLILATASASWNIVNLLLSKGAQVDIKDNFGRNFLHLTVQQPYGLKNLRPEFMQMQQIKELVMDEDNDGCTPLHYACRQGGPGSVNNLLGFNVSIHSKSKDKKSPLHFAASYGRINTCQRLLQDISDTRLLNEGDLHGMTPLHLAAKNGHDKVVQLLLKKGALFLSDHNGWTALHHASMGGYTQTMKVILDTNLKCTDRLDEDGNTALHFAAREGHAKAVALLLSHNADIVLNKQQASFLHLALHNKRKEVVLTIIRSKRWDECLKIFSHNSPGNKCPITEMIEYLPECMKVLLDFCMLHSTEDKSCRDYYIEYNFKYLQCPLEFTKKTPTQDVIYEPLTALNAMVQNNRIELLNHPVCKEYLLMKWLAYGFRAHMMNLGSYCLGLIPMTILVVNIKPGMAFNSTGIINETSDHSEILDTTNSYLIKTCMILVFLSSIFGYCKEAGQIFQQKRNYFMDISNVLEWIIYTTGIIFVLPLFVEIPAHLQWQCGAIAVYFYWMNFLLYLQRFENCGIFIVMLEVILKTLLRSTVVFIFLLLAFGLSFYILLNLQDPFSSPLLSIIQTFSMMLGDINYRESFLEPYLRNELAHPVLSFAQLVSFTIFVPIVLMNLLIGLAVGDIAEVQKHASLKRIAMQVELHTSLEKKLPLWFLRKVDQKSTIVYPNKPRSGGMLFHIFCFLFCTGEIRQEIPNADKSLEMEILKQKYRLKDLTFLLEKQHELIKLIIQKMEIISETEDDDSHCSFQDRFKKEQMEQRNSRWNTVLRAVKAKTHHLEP
Transient receptor potential cation channel subfamily M member 8 (Homo sapiens, UniProt Q7Z2W7), sequence (Q7Z2W7 whole entry): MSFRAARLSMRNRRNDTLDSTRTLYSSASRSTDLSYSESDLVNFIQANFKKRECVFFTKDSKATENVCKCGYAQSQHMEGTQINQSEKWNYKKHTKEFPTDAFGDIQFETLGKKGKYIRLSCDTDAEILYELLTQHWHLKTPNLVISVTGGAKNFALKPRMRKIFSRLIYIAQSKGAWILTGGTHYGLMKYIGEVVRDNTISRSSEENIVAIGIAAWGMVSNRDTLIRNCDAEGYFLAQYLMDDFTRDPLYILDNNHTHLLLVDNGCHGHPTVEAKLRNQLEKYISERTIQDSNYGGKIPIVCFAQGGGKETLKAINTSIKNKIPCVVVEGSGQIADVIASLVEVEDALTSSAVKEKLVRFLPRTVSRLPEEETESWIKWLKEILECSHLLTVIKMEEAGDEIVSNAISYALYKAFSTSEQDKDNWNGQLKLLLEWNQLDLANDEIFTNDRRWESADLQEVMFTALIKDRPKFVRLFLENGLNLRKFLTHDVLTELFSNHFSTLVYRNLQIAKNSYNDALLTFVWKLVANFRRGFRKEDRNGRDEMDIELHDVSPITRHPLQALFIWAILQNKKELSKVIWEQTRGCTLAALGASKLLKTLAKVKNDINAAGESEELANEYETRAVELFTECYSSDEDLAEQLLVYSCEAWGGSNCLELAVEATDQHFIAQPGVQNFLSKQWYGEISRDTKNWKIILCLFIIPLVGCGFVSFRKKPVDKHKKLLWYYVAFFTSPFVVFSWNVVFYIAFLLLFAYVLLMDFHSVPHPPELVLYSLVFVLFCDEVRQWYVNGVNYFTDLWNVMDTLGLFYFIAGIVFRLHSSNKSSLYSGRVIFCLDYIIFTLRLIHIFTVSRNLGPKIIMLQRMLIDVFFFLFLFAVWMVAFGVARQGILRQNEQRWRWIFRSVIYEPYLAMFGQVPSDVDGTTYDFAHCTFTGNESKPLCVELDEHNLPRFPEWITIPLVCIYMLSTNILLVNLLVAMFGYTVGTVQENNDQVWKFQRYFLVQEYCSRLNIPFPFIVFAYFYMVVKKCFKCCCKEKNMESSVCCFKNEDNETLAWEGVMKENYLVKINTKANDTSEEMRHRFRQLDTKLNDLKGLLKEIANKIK
Transient receptor potential cation channel subfamily M member 8 (Rattus norvegicus, UniProt Q8R455), sequence (Q8R455 whole entry): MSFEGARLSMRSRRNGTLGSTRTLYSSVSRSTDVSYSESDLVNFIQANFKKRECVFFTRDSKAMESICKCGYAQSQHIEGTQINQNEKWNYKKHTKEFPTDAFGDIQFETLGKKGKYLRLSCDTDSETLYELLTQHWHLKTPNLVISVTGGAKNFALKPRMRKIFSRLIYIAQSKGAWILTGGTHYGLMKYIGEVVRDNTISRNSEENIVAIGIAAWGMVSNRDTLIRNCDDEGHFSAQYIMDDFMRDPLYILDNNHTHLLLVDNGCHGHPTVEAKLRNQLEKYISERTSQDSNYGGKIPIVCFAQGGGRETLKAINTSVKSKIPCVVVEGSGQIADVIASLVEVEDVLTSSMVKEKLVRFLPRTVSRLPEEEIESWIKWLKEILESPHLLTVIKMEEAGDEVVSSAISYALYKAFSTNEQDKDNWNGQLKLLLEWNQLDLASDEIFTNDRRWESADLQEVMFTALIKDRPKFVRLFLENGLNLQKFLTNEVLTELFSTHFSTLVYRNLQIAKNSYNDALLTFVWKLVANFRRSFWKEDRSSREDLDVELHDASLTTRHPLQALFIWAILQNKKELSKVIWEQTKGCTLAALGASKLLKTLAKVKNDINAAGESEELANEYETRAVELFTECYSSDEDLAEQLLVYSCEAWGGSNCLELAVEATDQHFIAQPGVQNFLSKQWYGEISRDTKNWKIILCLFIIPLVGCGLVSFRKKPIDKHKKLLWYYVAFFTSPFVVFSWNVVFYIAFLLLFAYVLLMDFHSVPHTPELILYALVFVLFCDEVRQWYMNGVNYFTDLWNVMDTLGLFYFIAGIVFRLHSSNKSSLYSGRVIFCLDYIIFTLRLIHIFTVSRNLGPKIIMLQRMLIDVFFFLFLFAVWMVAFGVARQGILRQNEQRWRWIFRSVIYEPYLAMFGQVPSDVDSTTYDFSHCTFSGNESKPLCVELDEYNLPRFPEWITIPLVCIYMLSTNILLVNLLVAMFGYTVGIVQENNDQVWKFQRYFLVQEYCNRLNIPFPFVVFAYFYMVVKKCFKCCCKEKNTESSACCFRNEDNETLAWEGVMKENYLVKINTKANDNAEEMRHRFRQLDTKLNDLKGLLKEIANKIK
Transient receptor potential cation channel subfamily V member 4, sequence (Q9HBA0 whole entry): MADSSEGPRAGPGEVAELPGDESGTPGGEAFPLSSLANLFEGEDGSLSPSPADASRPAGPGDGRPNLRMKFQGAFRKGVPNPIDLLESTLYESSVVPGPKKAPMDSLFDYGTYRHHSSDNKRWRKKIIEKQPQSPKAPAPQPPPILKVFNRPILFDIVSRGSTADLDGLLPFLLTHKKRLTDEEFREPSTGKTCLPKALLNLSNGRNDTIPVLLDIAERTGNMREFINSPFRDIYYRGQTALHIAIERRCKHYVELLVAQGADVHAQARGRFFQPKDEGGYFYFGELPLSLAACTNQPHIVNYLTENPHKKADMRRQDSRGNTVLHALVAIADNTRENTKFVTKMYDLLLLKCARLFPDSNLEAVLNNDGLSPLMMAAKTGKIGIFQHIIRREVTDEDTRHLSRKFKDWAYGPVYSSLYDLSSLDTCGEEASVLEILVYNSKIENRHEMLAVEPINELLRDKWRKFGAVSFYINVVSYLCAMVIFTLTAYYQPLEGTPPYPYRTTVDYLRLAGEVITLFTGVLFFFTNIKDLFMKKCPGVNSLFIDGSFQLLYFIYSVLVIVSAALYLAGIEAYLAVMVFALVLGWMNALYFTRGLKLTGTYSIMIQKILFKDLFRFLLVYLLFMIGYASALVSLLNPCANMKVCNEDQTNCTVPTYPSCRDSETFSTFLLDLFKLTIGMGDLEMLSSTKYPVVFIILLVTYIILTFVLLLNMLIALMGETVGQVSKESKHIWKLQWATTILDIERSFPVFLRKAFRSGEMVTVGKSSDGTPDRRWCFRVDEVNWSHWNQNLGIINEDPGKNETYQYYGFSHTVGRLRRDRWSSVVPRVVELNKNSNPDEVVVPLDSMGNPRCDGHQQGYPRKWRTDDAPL

- inhibition at 10 min, 10 µM (CYP3A4): 18%
Compound: NC(=O)[C@@H](c1ccccc1)N(C(=O)c1cccnc1N)[C@@H]1CCc2c(F)cc(Cl)cc21

- IC50 [1]: 19.5 µM
Compound: NC(=O)[C@@H](c1ccccc1)N(C(=O)c1ccccc1)[C@@H]1CCc2ncccc21

- IC50 [2]: 0.08 µM
- Vd [3]: 1.89 L/kg
- IC50 [4]: > 30 µM
- AUC(0-inf) [5]: 674 ng·h/mL
- AUC(0-inf) [6]: 1110 ng·h/mL
- bioavailability [7]: 55%
- Cmax [8]: 466 ng/mL
- IC50 [9]: > 30 µM
- inhibition at 10 min, 10 µM (CYP3A4): 17%
- Tmax [10]: 40 min
- half-life [11]: 64 min
- IC50 [12]: > 30 µM
- clearance [14]: 25 mL/min/kg
Compound: Cc1ncccc1C(=O)N([C@@H]1CCc2c(F)cc(Cl)cc21)[C@@H](C(N)=O)c1ccccc1
- Activity [13]: Non-Toxic

- concentration at 4 h [15]: 103 µM
- concentration at 4 h [19]: 171 µM
- EC50 [20]: 10.3 µM
- inhibition at 10 min, 10 µM (CYP3A4): 27%
- Kp at 4 h [21]: 1.66
Compound: C[C@H](c1cc(F)cc(F)c1)N(C(=O)c1ccccc1)[C@@H](C(N)=O)c1ccccc1
- Activity (Rattus norvegicus [16]): 0.75 mL
- inhibition in vivo at 10 mg/kg [17]: 100%
- inhibition (Rattus norvegicus [18]): Active
- Activity (Rattus norvegicus [22]): 5.81 mL
- inhibition in vivo at 10 mg/kg [23]: 97%

- EC50 [20]: 12 µM
Compound: C[C@H](c1cc(F)cc(F)c1)N(C(=O)c1ccccc1O)[C@@H](C(N)=O)c1ccccc1

- EC50 [20]: 47 µM
Compound: NC(=O)[C@@H](c1ccccc1)N(C(=O)c1cccnc1)[C@@H]1CCc2c(F)cc(F)cc21

- inhibition at 10 min, 10 µM (CYP3A4): 22%
Compound: COc1ncccc1C(=O)N([C@@H]1CCc2c(F)cc(Cl)cc21)[C@@H](C(N)=O)c1ccccc1

- EC50 [20]: 131 µM
- inhibition at 10 min, 10 µM (CYP3A4): 65%
Compound: NC(=O)[C@@H](c1ccccc1)N(C(=O)c1cccnc1)[C@@H]1CCc2c(F)cc(Cl)cc21
- Activity [13]: Non-Toxic
